How the values were obtained:
[1] = Microscale thermophoresis; type: binding; conditions: MST; for Hill coefficient / cooperativity factor (n) of binding with CS: Hill fit, n > 1 positive, n < 1 negative cooperativity
Method in brief: (§1)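 Peptide labeled with 5-FAM at the N-terminus was spun at 14,000 g for 10 min, then used at 200 nM. MST was run at 50% excitation and 40% MST power, room temperature, with 20 s traces. A Hill fit of ΔF_Norm gave Kd and n. n=3 independent runs, mean ± SD.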

[2] = Microscale thermophoresis; type: binding; conditions: MST, HA titrated up to 2 μM (physiological SF concentration)
γ-Globulin = assay: Microscale thermophoresis; type: binding, bovine; conditions: MST; for Hill coefficient / cooperativity factor (n) of binding with γ-Globulin: Hill fit
Method in brief: as §1

[3] = type: in vivo; conditions: quadriceps and patellar tendon, fat pad; rat, 24 h after IA injection, Cy5 label
Method in brief: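 Healthy male Wistar rats (8–10 weeks, 350–400 g) received 50 μl of 300 μM Cy5-labeled test peptide intra-articularly through the patellar tendon, with saline controls. Legs were flexed to spread the dose, and rats were killed at 24 h. Harvested knee tissues were imaged by confocal microscopy at 10X, with Z-stacks reconstructed to X-Z sections for penetration depth. N=6 joints per treatment.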

[4] = Equilibrium intra-cartilage uptake of CPCs in bovine cartilage explants; conditions: 30 μM CPC, 24 h, 37°C; for Intra-cartilage uptake in presence of HA (comparison between CPCs): 3 mg/ml HA; for Intra-cartilage uptake in presence of BSA (comparison between CPCs) / Intra-cartilage equilibrium uptake ratio (RU): 12 mg/ml BSA; for Intra-cartilage equilibrium uptake ratio (RU): Healthy (simulated) SF: 3 mg/ml HA, 0.1 mg/ml DLPC in PBS pH 7.4, bath fluorescence, mean, n >= 6; for Reduction of intra-cartilage uptake in Healthy SF relative to PBS: Healthy SF vs PBS
[5] = solute concentration inside cartilage relative to surrounding bath; cited from earlier work
[6] = over 7-days desorption period; cited from earlier work

Binding with CS-GAG compared with CPC +N [1]	Substance	Hill coefficient / cooperativity factor (n) of binding with CS [1]	Binding with HA as ligand [2]	Hill coefficient / cooperativity factor (n) of binding with γ-Globulin (γ-Globulin)	Confocal fluorescence signal in less GAG-rich tissues [3]	Intra-cartilage uptake in presence of phospholipids (DLPC), comparison ([4]; 0.1 mg/ml DLPC)	Intra-cartilage uptake in presence of HA (comparison between CPCs) [4]	Intra-cartilage uptake in presence of BSA (comparison between CPCs) [4]	Intra-cartilage uptake relative to CPC +14A (fold higher) ([4]; 12 mg/ml γ-Globulin)	Intra-cartilage equilibrium uptake ratio (RU) ([4]; 12 mg/ml γ-Globulin)	Reduction of intra-cartilage uptake in Healthy SF relative to PBS [4]	Intra-cartilage uptake relative to CPC +14A (fold higher) ([4]; Healthy SF)	Intra-cartilage uptake relative to CPC +14A (fold higher) ([4]; OA SF)	Kd with γ-Globulin, fold lower than that of CPC +14N (γ-Globulin)	Intra-cartilage uptake [5]	Retained within cartilage [6]
	RRRR(NNRRR)3 R [CPC +14N]	1.6	completely unbound	0.67	weak fluorescence signal	higher uptake than CPC +14A	no significant difference	no significant difference	2.8 x	120	2.7 x	1.5 x	2 x			
	(AK)7ANANAN [CPC +N]	0.8														
stronger binding	(AK)7AFAFAF [CPC +F]	1.6														
	RRRR(AARRR)3 R [CPC +14A]		completely unbound	0.67	weak fluorescence signal		no significant difference	no significant difference		80	4.5 x			1.8 x	350	> 95%
